Results of several laboratories.
Protocols differ between the studies behind these lines.
Target: Protein-tyrosine kinase 2-beta (PTK2B, Homo sapiens, UniProt Q14289)

With `Cn1cc(-c2cc(F)cc(N3CCn4c(cc5c4CCCC5)C3=O)c2CO)cc(Nc2ccc(N3CCN(C4COC4)CC3)cn2)c1=O` the inhibition was 6% (enzyme activity; inhibitor; 0.1 µM).
`N#CC1(c2ccccn2)CCN(Cc2cc(C(=O)O)c(=O)n3ccccc23)CC1` has a remaining binding of 100% (cell-free assay; competition with immobilised ligand; 1 µM).
`O=c1[nH]c2ccccc2n1C1CCN(Cc2ccc(-c3[nH]c4cc5ncnc5cc4nc3-c3ccccc3)cc2)CC1` gave a remaining activity of 105% (enzyme activity; 0.5 µM).
`Cn1cc(-c2cccc(N3CCc4c(sc5c4CC(C)(C)C5)C3=O)c2CO)cc(Nc2ccncn2)c1=O` gave an inhibition of 2% (enzyme activity; inhibitor; 1 µM).
The remaining binding of `Cc1nn(C)cc1-c1nc2c(N3CCN(Cc4ccc(Cl)cc4)CC3)c(Cl)cnc2[nH]1` is reported as 100% (binding; competition with immobilised ligand; 1 µM).
With `Nc1ncc(-c2nc(N3CCOCC3)nc(N3CCOCC3)n2)c(C(F)F)n1` the remaining binding was 70% (binding; competition with immobilised ligand; 10 µM).
The remaining binding of `COc1ncccc1-c1cnn2ccc(N3CCN(C(=O)OC(C)C)CC3)nc12` is reported as 100% (binding; competition with immobilised ligand; 1 µM).
`Cn1cncc1[C@@](O)(COc1ccc(C#N)cc1-c1ccc(OC(F)(F)F)cc1)c1ccc(C#N)cc1` has a remaining binding of 100% (cell-free assay; competition with immobilised ligand; 1 µM).
